From BindingDB's records for doi:10.1016/j.bmc.2010.01.049 (Glaxosmithkline, 2010)
Where a name gives a salt, the structure may show the parent alone.

Assays:
[1] = biological target: Melanocyte-stimulating hormone receptor (Homo sapiens, UniProt Q01726); assay: Agonist activity at human MC1R expressed in CHO cells after 4 hrs by luciferase reporter gene assay
Summary of the method: (§1)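 CHO-6xCRE-luc+ cells expressing the human receptor, plated at 4000 cells/well in DMEM/F12 with 10% FBS 48 h before assay. Switched to serum-free medium 16 h before compound addition, then incubated 4 h at 37 °C. Luciferase read after 10 min dark adaptation. Activity expressed as % of fold stimulation by 1 × 10^-7 M NDP-aMSH (duplicate control wells).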

[2] = biological target: Melanocortin receptor 4 (Homo sapiens, UniProt P32245); assay: Agonist activity at human MC4R expressed in CHO cells after 4 hrs by luciferase reporter gene assay; summary of the method: as §1
Sequence of Melanocortin receptor 4 (P32245 whole entry): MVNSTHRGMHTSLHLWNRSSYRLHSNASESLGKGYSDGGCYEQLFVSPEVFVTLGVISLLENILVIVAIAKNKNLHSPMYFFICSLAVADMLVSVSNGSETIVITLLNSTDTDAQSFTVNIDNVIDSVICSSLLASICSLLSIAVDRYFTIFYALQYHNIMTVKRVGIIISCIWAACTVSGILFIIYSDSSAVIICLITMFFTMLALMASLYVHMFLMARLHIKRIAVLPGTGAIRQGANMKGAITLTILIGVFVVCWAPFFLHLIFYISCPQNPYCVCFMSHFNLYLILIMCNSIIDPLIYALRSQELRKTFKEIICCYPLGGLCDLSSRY

Sequence of Melanocyte-stimulating hormone receptor (Q01726 whole entry): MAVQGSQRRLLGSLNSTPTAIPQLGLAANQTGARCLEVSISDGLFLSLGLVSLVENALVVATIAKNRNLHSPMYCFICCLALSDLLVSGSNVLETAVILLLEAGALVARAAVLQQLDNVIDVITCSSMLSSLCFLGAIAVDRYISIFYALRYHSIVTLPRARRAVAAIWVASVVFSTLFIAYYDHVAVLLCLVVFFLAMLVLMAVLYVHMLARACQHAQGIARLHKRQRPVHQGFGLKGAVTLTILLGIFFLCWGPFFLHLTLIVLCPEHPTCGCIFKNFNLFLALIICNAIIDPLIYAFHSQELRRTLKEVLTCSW

**Q.** With `CC(C)N(C(=O)CN1C=CN(c2ccccc2)C(=O)[C@@H](Cc2n[nH]c3ccccc23)C1=O)c1ccccc1` as the compound, how does the EC50 [1] read?
**A.** > 31.6 µM

**Q.** For `CC(C)N(C(=O)CN1C=CN(c2ccccc2)C(=O)C(Cc2n[nH]c3ccccc23)C1=O)c1ccc(O)cc1` (stereo unspecified), which EC50 [2] is on record?
**A.** > 31.6 µM

**Q.** Which results are given for `COc1ccc(N(C(=O)CN2C=CN(C3CCCCC3)C(=O)C(Cc3ccccc3)C2=O)C(C)C)cc1` (racemic) [(+/-)-2-[4-Cyclohexyl-5,7-dioxo-6-(phenylmethyl)-4,5,6,7-tetrahydro-1H-1,4-diazepin-1-yl]-N-(1-methylethyl)-N-[4-(methyloxy)phenyl]acetamide]?
**A.** EC50 [2]: > 31.6 µM; EC50 [1]: > 31.6 µM

**Q.** `COc1ccc(N(C(=O)CN2C=CN(C3CCCCC3)C(=O)C(Cc3n[nH]c4ccccc34)C2=O)C(C)C)cc1` (racemic) [(+/-)-2-[4-Cyclohexyl-6-(1H-indazol-3-ylmethyl)-5,7-dioxo-4,5,6,7-tetrahydro-1H-1,4-diazepin-1-yl]-N-(1-methylethyl)-N-[4-(methyloxy)phenyl]acetamide trifluoroacetate] was tested. Which EC50 [2] did it give?
**A.** > 31.6 µM

**Q.** What about the EC50 [1] of the same compound?
**A.** > 31.6 µM

**Q.** How did the EC50 [2] turn out when `COc1ccc(N(C(=O)CN2C=CN(Cc3ccccc3)C(=O)C(Cc3n[nH]c4ccccc34)C2=O)C(C)C)cc1` (racemic) [(+/-)-2-[6-(1H-Indazol-3-ylmethyl)-5,7-dioxo-4-(phenylmethyl)-4,5,6,7-tetrahydro-1H-1,4-diazepin-1-yl]-N-(1-methylethyl)-N-[4-(methyloxy)phenyl]acetamide] was run?
**A.** > 31.6 µM

**Q.** `CC(C)N(C(=O)CN1C=CN(c2ccccc2)C(=O)C(Cc2n[nH]c3ccccc23)C1=O)c1ccc(N2CCOCC2)cc1` (racemic) [(+/-)-2-[6-(1H-Indazol-3-ylmethyl)-5,7-dioxo-4-phenyl-4,5,6,7-tetrahydro-1H-1,4-diazepin-1-yl]-N-(1-methylethyl)-N-[4-(4-morpholinyl)phenyl]acetamide] was tested. Which EC50 [2] did it give?
**A.** > 31.6 µM

**Q.** With `CC(C)N(C(=O)CN1C=CN(C)C(=O)C(Cc2n[nH]c3cc(F)ccc23)C1=O)c1ccc(F)cc1` (racemic) [(+/-)-2-{6-[(6-Fluoro-1H-indazol-3-yl)methyl]-4-methyl-5,7-dioxo-4,5,6,7-tetrahydro-1H-1,4-diazepin-1-yl}-N-(4-fluorophenyl)-N-(1-methylethyl)acetamide] as the compound, how does the EC50 [2] read?
**A.** > 31.6 µM

**Q.** For `COc1ccc(N(C(=O)CN2C=CN(c3ccccc3)C(=O)C(Cc3nn(C)c4ccccc34)C2=O)C(C)C)cc1` (racemic) [(+/-)-N-(1-methylethyl)-2-{6-[(1-methyl-1H-indazol-3-yl)methyl]-5,7-dioxo-4-phenyl-4,5,6,7-tetrahydro-1H-1,4-diazepin-1-yl}-N-[4-(methyloxy)phenyl]acetamide], which EC50 [2] is on record?
**A.** > 31.6 µM

**Q.** What about the EC50 [1] of the same compound?
**A.** > 31.6 µM
